Screens from PubChem.
S1P1 ag pot: activates or potentiates agonism at human S1P1 receptor. P21453. S1P1 CRE-bla cells, forskolin, beta-lactamase FRET, potentiator mode; S1P1 agonist co-added at EC20, 2 nM; 100% = saturating reference agonist, 0% = basal. activation, % at 9.5 µM. 56,000 compounds, 0.57% hits;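 active means activation above a cutoff set at the mean activation of all tested compounds plus 3 SD, cut at about 54% in these data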;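 further: forskolin at 4 µM as EC80 and the EC20 agonist is SEW2871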
S1P3 agonist: activates the human S1P3 receptor. activation, % at 4.5 µM. S1P3 NFAT-BLA reporter cells, agonism, FRET ratio; relative to 1 µM S1P, basal subtracted. 60,000 compounds, 0.1% hits. Q99500;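 active means activation above the screen-wide mean plus 3 SD, cut at about 4.5% in these data, passing the limit was not always enough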
Target sequence (Q99500 whole entry, looked up): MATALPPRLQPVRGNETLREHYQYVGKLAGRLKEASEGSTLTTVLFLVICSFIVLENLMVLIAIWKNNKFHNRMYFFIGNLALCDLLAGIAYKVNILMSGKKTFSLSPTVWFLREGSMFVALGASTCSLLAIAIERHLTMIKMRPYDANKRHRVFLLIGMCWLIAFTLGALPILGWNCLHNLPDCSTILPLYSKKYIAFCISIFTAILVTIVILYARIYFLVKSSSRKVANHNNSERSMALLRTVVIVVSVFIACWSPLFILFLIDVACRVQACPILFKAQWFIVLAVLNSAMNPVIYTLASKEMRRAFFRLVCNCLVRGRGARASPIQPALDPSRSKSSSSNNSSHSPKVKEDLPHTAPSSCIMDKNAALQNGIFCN
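Assay system: CHO cells stably expressing human S1P3, Gα16 and NFAT-β-lactamase reporter. Timing: overnight plating, 4 h compound 37 °C, 2 h substrate RT. Signal: β-lactamase FRET emission ratio 460/535 nm. Measure: percent activation versus median 1 µM S1P response, basal-subtracted, per plate. Repeats: primary screen single test, confirmation screen in triplicate.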
SF-1 act: activates the human nuclear receptor SF-1 | Q13285 | CHO-K1 Gal4-SF-1 LBD luciferase reporter; % increase over DMSO SF-1-specific signal | activation, % at 10 µM | 65,000 compounds, 1.9% hits;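 active means activation above the mean activation of all tested compounds plus 3 SD, cut at about 50% in these data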
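Assay system – CHO-K1 cells with Gal4–hSF-1 LBD chimera plus Gal4-driven luciferase · Quantity – 4,000 cells per well · Times – compound added 1 h post-seeding, 20 h exposure at 37 °C, 5% CO2 · Measured by – luciferase light emission · Benchmarks – DMSO and mock-transfected background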
RORA act: activators of human nuclear receptor RORA; AID 560; 65,000 compounds, 1.5% hits; CHO-K1 Gal4-RORA LBD luciferase reporter, luminescence; percent increase over mock-subtracted basal signal; activation, % at 10 µM;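 active means activation above the mean of all tested compounds plus 3 SD, cut at about 49% in these data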
M1 agonist: activates the M1 muscarinic receptor; CHO-M1 cells, Fluo-4 calcium fluorescence, agonist mode; stronger effect = higher value; B-score at 10 µM; 64,000 compounds, 3% hits; AID 626;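 active means fluorescence rise, raw or as B-score row- and column-corrected plate score, outside the 99.7% band of its plate's samples, either direction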
M1 antag: antagonists of rat M1 muscarinic receptor. P08482. CHO-M1 cells, Fluo-4 calcium, ACh EC80 antagonist mode; stronger effect = lower value. B-score at 10 µM. 64,000 compounds, 3.4% hits;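 active means calcium fluorescence response, raw or row-and-column corrected B-score, differing from the plate sample mean either way at a set confidence level, mostly lower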
M1 antag confirm: confirmation of rat M1 muscarinic receptor antagonists; 1,700 compounds, 43% hits; calcium response (max-min fluorescence) at 10 µM; CHO-M1 cells, Fluo-4 calcium, ACh EC80 antagonism; stronger effect = lower value; shares compounds with M1 antag;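 active means calcium response below the same-plate mean of wells given acetylcholine alone at its 80%-effect dose, minus 3 SD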
mGluR4 antag: acts on human mGluR4 in M1 antagonist selectivity test | 1,700 compounds, 0.9% hits | CHO-mGluR4 calcium flux, Fluo-4 fluorescence, glutamate EC80; stronger effect = lower value | fluorescence response (max-min) at 10 µM | AID 678 | shares compounds with M1 antag;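 active means fluorescence response below the plate's average for near-maximal glutamate wells, less 3 SD of those wells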;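 further: raw unnormalized fluorescence span taken in the window right after glutamate addition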
A number is an active result; n = inactive; x = not tested or not shown. Shown are actives, neighbours in structure and some others; about 8.8% of the full set was active somewhere.

SMILES | S1P1 ag pot | S1P3 agonist | SF-1 act | RORA act | M1 agonist | M1 antag | M1 antag confirm | mGluR4 antag
CCN(CC)CCOC(=O)c1cccc(Br)c1 | n | n | n | n | n | -4.37 | 472 | n
CCCN1C(=O)C(O)(C2CC(=O)CC(C)(C)O2)c2ccccc21 (stereo not given) | n | n | n | n | n | n | x | x
COCCNS(=O)(=O)c1ccc(SC)cc1 | x | n | n | n | n | -3.19 | n | n
Fc1ccc(CN2CCCCCCC2)cc1F | x | n | n | n | n | n | x | x
CCn1cc(C2=NC(C(C)C)CO2)c2ccccc21 (stereo not given) | n | n | n | n | n | -6.53 | 412 | n
Cc1ccnc(NC(=O)CCC(=O)N(CC(=O)NCC2CCCO2)Cc2ccc(F)cc2)c1 (stereo not given) | n | n | n | n | n | n | x | x
CCN1CCN(c2nc3c(c(=O)n(C)c(=O)n3C)n2CCSc2ncccn2)CC1 | n | n | n | n | n | n | x | x
CCOc1ccccc1Oc1coc2cc(O)ccc2c1=O | n | n | n | n | n | n | x | x
COC(=O)c1ccc(CSc2nnnn2C)o1 | n | n | n | n | n | -3.14 | 399 | n
O=C(c1ccco1)N1C(=O)c2cccc3cccc1c23 | n | n | n | n | n | n | x | x
CCN1CCN(Cc2nc3c(c(=O)n(C)c(=O)n3C)n2Cc2cccc3ccccc23)CC1 | n | n | n | n | n | -2.8 | n | n
COc1ccccc1OCC(=O)NCC1CCCCC1 | n | n | n | n | n | n | x | x
CNC(=O)c1cc2ccccc2o1 | n | n | n | n | n | n | x | x
COC(=O)c1ccc(CSc2ccc3nnc(-c4cccc(F)c4)n3n2)o1 | n | n | n | n | n | -9.18 | 216 | n
CCN(CC)CCOC(=O)c1cccc(Cl)c1 | n | n | n | n | n | n | x | x
CC(C)Cc1nnc(NC(=O)CSc2nc(=O)cc(N)n2-c2ccccc2)s1 | n | n | n | n | n | n | x | x
Cc1ccc(S(=O)(=O)NCCCC(=O)C=[N+]=[N-])cc1 | n | n | n | n | n | -3.3 | n | n
CCn1c(CNc2ccccc2Cl)nnc1SCCN1CCCCC1 | n | n | n | n | n | -4.4 | 271 | n
O=c1c(-c2ccc(Br)cc2)coc2c(CN3CCOCC3)c(O)ccc12 | n | n | n | n | n | n | x | x
Cn1c(OCc2ccc3c(c2)OCO3)nc2c1c(=O)n(Cc1cccc(Cl)c1)c(=O)n2C | n | n | n | n | n | n | x | x
CCNc1ccc2c(Cl)cc(=O)oc2c1 | n | n | n | n | n | n | x | x
Cc1ccc2c(CC(=O)OCn3nnc4ccccc4c3=O)coc2c1 | n | n | n | n | n | -4.92 | 323 | n
CC(C)c1cc(NCCCN2CCOCC2)n2c(nc3ccccc32)c1C#N | n | n | n | n | n | n | x | x
CCOC(=O)N1CCN(C(=O)c2ccc3c(=O)n(CCc4ccccc4)c(=O)[nH]c3c2)CC1 | x | x | n | n | n | -5.1 | 296 | n
Nn1cc(-c2ccccc2)nc1SCC(=O)N1CCN(S(=O)(=O)c2ccccc2)CC1 | n | n | n | n | n | n | x | x
SMILES | S1P1 ag pot | S1P3 agonist | SF-1 act | RORA act | M1 agonist | M1 antag | M1 antag confirm | mGluR4 antag
COc1cccc(-n2c(SC)nnc2-c2cnccn2)c1 | n | n | n | n | n | -3 | n | n
CC(=O)c1cc2c(cc1NS(=O)(=O)c1ccc(C)cc1)OCCO2 | n | n | n | n | n | n | x | x
CC(=O)CC(=O)NC(=NC1CCCCC1)Nc1nc(C)cc(C)n1 | n | n | n | n | n | -2.9 | n | n
Cn1c(=O)n(CCOc2ccccc2Cl)c2ccccc21 | n | n | 70.6 | n | n | -3.5 | 392 | n
COc1ccc(-n2c(=O)cc(N3CC(C)OC(C)C3)[nH]c2=O)cc1 (stereo not given) | n | n | n | n | n | n | x | x
COC(=O)CCCC(=O)N1CCOCCN(C(=O)CCCC(=O)OC)CCOCC1 | n | n | n | n | n | n | x | x
CCCn1c2c(c(O)c(C(=O)Nc3ccc(C)cn3)c1=O)CCCC2 | n | n | n | n | n | n | x | x
COC(=O)CSc1ncccc1-c1nc2ccccc2[nH]1 | n | n | n | n | n | -2.35 | n | n
COc1cccc(C(=O)Nc2cc(=O)n(C)c(=O)n2C)c1 | n | n | n | n | n | n | x | x
CC(C1CC1)N(C(=O)c1ccccc1O)c1ccccc1 (stereo not given) | n | n | n | n | n | -3.6 | n | n
CC(C)(C)c1ccc(OCC(O)CS(=O)(=O)c2ccccn2)cc1 (stereo not given) | n | n | n | n | n | -1.8 | n | n
O=C1C2CCCN2C(c2ccc(Cl)cc2)N1c1nccs1 (stereo not given) | n | n | n | n | n | n | x | x
CCOC(=O)C1CCCN(C(=O)c2ccc3c(=O)n(CCOC)c(=S)[nH]c3c2)C1 (stereo not given) | x | x | n | n | n | n | x | x
COc1ccc(CNC(=O)CS(=O)Cc2nc(-c3ccccc3C)oc2C)cc1 (stereo not given) | n | n | n | n | n | n | x | x
CCOc1ccc(C(=O)Nc2ccc(N3CCCC3)cc2)cc1 | x | x | n | n | n | n | x | x
CCOCCCNC(=O)c1ccccc1Br | x | n | n | n | n | n | x | x
CCC(C)c1ccc(O)c(N)c1 (stereo not given) | n | n | n | n | n | n | x | x
O=C(NCCc1ccccc1)C1CCCN1C(=O)Nc1ccc(F)cc1 (stereo not given) | n | n | n | n | n | n | x | x
Cc1c(CN2CCN(c3cccc(C(F)(F)F)c3)CC2)c(=O)n(-c2ccccc2)n1C | n | n | n | n | n | -4.41 | 458 | n
O=C(CC(c1ccccc1O)N1CCCCC1)N1CCCCC1 (stereo not given) | x | x | x | x | n | -17 | 84 | n
O=C1CCCN1CCC1CCN(C2CC(=O)N(c3ccc(Cl)cc3)C2=O)CC1 (stereo not given) | x | n | n | n | n | n | x | x
CCC(C)(C)n1nnnc1C(c1cc2cc(OC)ccc2[nH]c1=O)N1CCc2ccccc21 (stereo not given) | n | n | n | n | n | -16 | n | n
O=C(NCCCN1CCN(Cc2ccccc2)CC1)C1CCN(c2nnc(-n3cccc3)s2)CC1 | n | n | n | n | n | -6.9 | 419 | n
CCCn1c2c(c(O)c(C(=O)Nc3ncccc3C)c1=O)CCCC2 | n | n | n | n | n | -2.3 | 421 | n
CCn1c(CNc2ccccc2Cl)nnc1SCC(=O)OC1CCCCC1 | n | n | n | n | n | -4.7 | 370 | n
